# In PubChem BioAssay:
# Calls of active or inactive are those of the source.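 The calls were made as follows, unless noted: active = viability at or below 10% of carrier control in both of two separate runs; inconclusive = viability at or below 10% in only one of the two runs; inactive = the rest.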
# How the values were obtained:
# [1] = reduced viability of SK-BR-3 breast cancer cells – cell-based, 24 h, human, pilot screen (AID 572); conditions: SK-BR-3 viability, CellTiter-Glo luminescence, at 10 µM, stronger effect = lower value;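 also: compound exposure lasted between 18 and 24 h rather than exactly 24 h; 100% = carrier-treated control wells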
# [2] = HUVEC growth inhibition – cell-based, human, primary screen (AID 575;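 active = viability at or below 30% in both replicate assays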;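 also: 100% = median of untreated cell wells with 0.1% DMSO on each plate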); conditions: HUVEC proliferation, CellTiter-Glo luminescence, 72 h; at 10 µM; stronger effect = lower value
# Outline: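 Test system – primary HUVEC, no more than 12 passages · Dosing – one dose, 10 µM final, 0.1% DMSO · Times – 72 h treatment at 37 °C · Measured by – ATP-based CellTiter-Glo luminescent read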
# [3] = H69AR cell proliferation blockers – human, duplicate replicates, primary screen (AID 580;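 active = viability at or under a set limit in both replicates, limit being median viability minus 3 SD, cut at about 48% in these data, passing the limit was not always enough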;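 also: 100% = mean luminescence of untreated wells and 0% = no signal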); conditions: H69AR lung tumor cells viability, ATP luminescence, 72 h; at 10 µM; stronger effect = lower value
# [4] = MRP1 drug-resistance reversers in H69AR cells – cell-based, doxorubicin co-treatment, pilot screen (AID 601;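 active = viability loss from added drug above about 55%, and viability with drug at most 40%, in both replicates, limit read from the data, passing the limit was not always enough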); conditions: CellTiter-Glo, 72 h, at 10 µM; for differential viability (reversal): stronger effect = higher value
# [5] = yeast transport mutant growth inhibition pilot in 384-well plates, post-Golgi transport modulator project (AID 636; in the data active = inhibition above about 31%); conditions: absorbance 615 nm, about 18 h, stronger effect = higher value
# [6] = growth suppression of yeast trafficking mutant, preliminary HTS, modulators of trafficking downstream of Golgi apparatus project, 1536-format plate, OD 615 nm (AID 637; in the data active = inhibition above about 30%); conditions: yeast transport mutant growth, absorbance 615 nm, 18 h; stronger effect = higher value
# [7] = H69AR cells + 2 uM doxorubicin, measured here: viability with 2 uM doxorubicin, stronger effect = lower value
# [8] = H69AR cells, compound alone cytotoxicity
Structure (SMILES),viability [1],viability [2],viability [3],differential viability (reversal) ([4]; H69AR cells + 2 uM doxorubicin),"viability [4, 7] [%]","viability [4, 8] [%]",inhibition [5],inhibition [6]
COc1ccc(CCN(C)CCCC(C#N)(c2cc(OC)c(OC)c(OC)c2)C(C)C)cc1OC (stereo not drawn),85% (inactive),64.6% (inactive),95.6% (inactive),-5.51% (inactive),101,95.6,5.71% (inactive),-1.17% (inactive)
COc1ccc(NC(=O)N2CCC(c3nc(-c4cccs4)no3)CC2)cc1,121% (inactive),98.3% (inactive),95.6% (inactive),15.4% (inactive),80.2,95.6,-2.4% (inactive),0.73% (inactive)
COc1cccc(-c2csc(N3CCN(CC(=O)Nc4ccc5c(c4)OCO5)CC3)n2)c1,106% (inactive),78.9% (inactive),80.3% (inactive),-1.21% (inactive),81.5,80.3,-2.34% (inactive),0% (inactive)
CNc1nnc(-c2cccc(N(C)C)c2)s1,111% (inactive),95.9% (inactive),92% (inactive),7.45% (inactive),84.6,92,-4.55% (inactive),7.38% (inactive)
O=C(CN1CCCN(S(=O)(=O)c2ccc(F)cc2)CC1)Nc1ccccc1Br,84% (inactive),87.7% (inactive),76.3% (inactive),-7.18% (inactive),83.5,76.3,1.17% (inactive),-1.48% (inactive)
CN1CC=C2C(C#N)=C(N)C(C#N)(C#N)C(Cc3ccccc3)C2C1 (stereo not drawn),85% (inactive),69% (inactive),84.6% (inactive),-2.88% (inactive),87.5,84.6,-8.22% (inactive),-7.26% (inactive)
Cc1cc(Cl)ccc1OCC(=O)Nn1c(C)ccc1C,68% (inactive),101% (inactive),94% (inactive),11.1% (inactive),82.9,94,-1.37% (inactive),-4.68% (inactive)
CS(=O)(=O)N1CCCC(C(=O)N2CCOCC2)C1 (stereo not drawn),97% (inactive),108% (inactive),98.3% (inactive),4.13% (inactive),94.2,98.3,-2.6% (inactive),-1.15% (inactive)
Cc1cc(Cl)c(S(=O)(=O)Nc2ccc3c(c2)OCCO3)cc1OCC(N)=O,78% (inactive),107% (inactive),97.2% (inactive),11.7% (inactive),85.5,97.2,0.27% (inactive),4.84% (inactive)
COc1ccc(C(C)NC(=O)c2ccoc2C)cc1OC (stereo not drawn),83% (inactive),91.3% (inactive),89.8% (inactive),-4.93% (inactive),94.7,89.8,-6.16% (inactive),1.82% (inactive)
NCCCCCc1nnc(SC/C=C/c2ccccc2)o1,99% (inactive),73.8% (inactive),89.9% (inactive),3.04% (inactive),86.9,89.9,-6.85% (inactive),18.2% (inactive)
CCOC(=O)C1CCCN(C(=O)Cc2ccc(OC)c(OC)c2)C1 (stereo not drawn),81% (inactive),99.5% (inactive),94.5% (inactive),2.69% (inactive),91.8,94.5,-6.85% (inactive),1.09% (inactive)
CCc1nc(SCc2cc(Cl)ccc2OC)n[nH]1,99% (inactive),94.2% (inactive),94.7% (inactive),-11.5% (inactive),106,94.7,-0.68% (inactive),-6.55% (inactive)
Cc1cc(S(=O)(=O)N(Cc2ccccc2)Cc2ccc(N(C)C)cc2)ccc1-n1cnnn1,81% (inactive),84.3% (inactive),84% (inactive),-3.54% (inactive),87.6,84,-8.24% (inactive),-2.36% (inactive)
CCOC(=O)CNC(=O)CSc1nc(N(C)C)nc(N2CCOCC2)n1,88% (inactive),98.1% (inactive),89.2% (inactive),2.04% (inactive),87.1,89.2,-9.86% (inactive),6.45% (inactive)
CCOc1ccc(S(=O)(=O)N(C)C)cc1-c1nc2c(C(C)(C)C)nn(C)c2c(=O)[nH]1,99% (inactive),103% (inactive),78.9% (inactive),0.77% (inactive),78.1,78.9,-2.03% (inactive),-3.09% (inactive)
O=C(CSCc1cccs1)N1CCCC1,115% (inactive),93.6% (inactive),104% (inactive),13.8% (inactive),90.6,104,-0.91% (inactive),5.41% (inactive)
Cc1cc2cc(CNC(=O)c3ccc4c(c3)OCO4)ccc2[nH]1,102% (inactive),114% (inactive),89.1% (inactive),-3.21% (inactive),92.3,89.1,-1.56% (inactive),3.61% (inactive)

Structure (SMILES),viability [1],viability [2],viability [3],differential viability (reversal) ([4]; H69AR cells + 2 uM doxorubicin),"viability [4, 7] [%]","viability [4, 8] [%]",inhibition [5],inhibition [6]
CN1CCN(C(=O)NC2CCCN2S(=O)(=O)c2ccc(Cl)cc2)CC1 (stereo not drawn),100% (inactive),96.4% (inactive),88.9% (inactive),-0.73% (inactive),89.6,88.9,-1.1% (inactive),-4.68% (inactive)
N[C@@H](C(=O)N[C@@H]1C(=O)N2C(C(=O)O)=C(Cl)CS[C@H]12)c1ccccc1,108% (inactive),98% (inactive),114% (inactive),10.7% (inactive),103,114,-2.6% (inactive),4.83% (inactive)
COC(=O)C1(C)NC(c2cccs2)C2C(=O)N(c3ccccc3F)C(=O)C21 (stereo not drawn),80% (inactive),96.3% (inactive),99.3% (inactive),4.93% (inactive),94.4,99.3,-0.27% (inactive),-0.48% (inactive)
CCCCOc1ccc(C2C3CN(C(=O)OCC)CC=C3C(C#N)=C(N)C2(C#N)C#N)cc1OC (stereo not drawn),62% (inactive),51.2% (inactive),60.5% (inactive),5.07% (inactive),55.4,60.5,-5.27% (inactive),2.13% (inactive)
O=C(CN(C1CCCCC1)S(=O)(=O)c1ccccc1)NCc1cccnc1,83% (inactive),103% (inactive),96% (inactive),3.4% (inactive),92.6,96,-6.76% (inactive),-0.55% (inactive)
CCOC(=O)c1c(C(F)(F)C(F)(F)C(F)(F)C(F)(F)F)n[nH]c1C,63% (inactive),79.5% (inactive),76.8% (inactive),25.1% (inactive),51.7,76.8,-5.75% (inactive),4% (inactive)
CCCCN(Cc1cc2cc(OC)ccc2[nH]c1=O)C(=O)c1ccccn1,102% (inactive),98% (inactive),102% (inactive),6.81% (inactive),95,102,-5.14% (inactive),-3.82% (inactive)
COc1cccc(NC(=O)N2CCCC2C(=O)Nc2ccc3c(c2)OCO3)c1 (stereo not drawn),106% (inactive),114% (inactive),96.3% (inactive),16.1% (inactive),80.2,96.3,-5.33% (inactive),-4.55% (inactive)
CCC1CCCCN1CCCNC(=O)c1ccc(CS(=O)(=O)Cc2ccccc2F)o1 (stereo not drawn),106% (inactive),114% (inactive),92.9% (inactive),-12.3% (inactive),105,92.9,-7.4% (inactive),2.73% (inactive)
COC(=O)c1ccccc1NC(=O)C1CC=CCC1C(=O)O (stereo not drawn),117% (inactive),99.7% (inactive),84.8% (inactive),1.5% (inactive),83.3,84.8,-9.73% (inactive),-0.81% (inactive)
C=CCn1c(SCC(=O)Nc2ccc3c(c2)OCO3)nc2ccccc2c1=O,73% (inactive),83.9% (inactive),84.2% (inactive),2.04% (inactive),82.1,84.2,-3.84% (inactive),-1.27% (inactive)
NC(=O)C1(N2CCCCC2)CCN(C(=O)Nc2ccccc2C(F)(F)F)CC1,97% (inactive),105% (inactive),90.9% (inactive),4.2% (inactive),86.7,90.9,-0.39% (inactive),5.08% (inactive)
CCOC(=O)c1cnc2c(OC)cccc2c1N1CCN(c2ccc(OC)cc2)CC1,124% (inactive),66.1% (inactive),79.6% (inactive),20.9% (inactive),58.7,79.6,-3.38% (inactive),0.63% (inactive)
O=C1CC(c2ccccc2)NC(=O)N1 (stereo not drawn),78% (inactive),105% (inactive),98.8% (inactive),2.63% (inactive),96.1,98.8,-7.26% (inactive),-0.36% (inactive)
O=C(O)CSC1CC(=O)N(c2ccc(Cl)c(Cl)c2)C1=O (stereo not drawn),104% (inactive),109% (inactive),98.8% (inactive),7.75% (inactive),91.1,98.8,-8.38% (inactive),0.36% (inactive)
O=C(O)c1ccccc1Nc1cccc(C(F)(F)F)c1,135% (inactive),69.6% (inactive),88.6% (inactive),11.3% (inactive),77.3,88.6,-1.3% (inactive),2% (inactive)
O=C(NC1CC1)C1CCC(=O)N1C1CCCC1 (stereo not drawn),93% (inactive),102% (inactive),105% (inactive),16.3% (inactive),88.4,105,-1.17% (inactive),0.33% (inactive)
Cc1ccc(OCC2Cn3c(nc4c3c(=O)n(C)c(=O)n4C)O2)cc1 (stereo not drawn),91% (inactive),96% (inactive),93% (inactive),-3% (inactive),96,93,-8.36% (inactive),2.91% (inactive)
